Experimental data: publication PMC7578760 (iScience, 2020)

System: CIC
Test: Nuclear/cytoplasmic distribution of CIC
Assay type: cell-based, human
Conditions: 293T and MCF7; FGF 10 ng/mL or EGF 75 ng/mL, time course
Summary of the method: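 293T and MCF7 cells grown in high-glucose DMEM with 10% FBS and penicillin-streptomycin. Endogenous CIC: cells exposed to 10 ng/mL FGF or 75 ng/mL EGF for indicated times. Exogenous CIC: cells transfected with HA-CIC plasmid for 48 h, then FGF 10 ng/mL for 0, 1, 2 h. Cells separated into nuclear and cytoplasmic fractions; CIC in each fraction detected by western blot.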

B1: EGF: mitogen, 75 ng/mL (protein, UniProt P01133 23-1207, looked up)
Pro-epidermal growth factor: PQHWSCPEGTLAGNGNSTCVGPAPFLIFSHGNSIFRIDTEGTNYEQLVVDAGVSVIMDFHYNEKRIYWVDLERQLLQRVFLNGSRQERVCNIEKNVSGMAINWINEEVIWSNQQEGIITVTDMKGNNSHILLSALKYPANVAVDPVERFIFWSSEVAGSLYRADLDGVGVKALLETSEKITAVSLDVLDKRLFWIQYNREGSNSLICSCDYDGGSVHISKHPTQHNLFAMSLFGDRIFYSTWKMKTIWIANKHTGKDMVRINLHSSFVPLGELKVVHPLAQPKAEDDTWEPEQKLCKLRKGNCSSTVCGQDLQSHLCMCAEGYALSRDRKYCEDVNECAFWNHGCTLGCKNTPGSYYCTCPVGFVLLPDGKRCHQLVSCPRNVSECSHDCVLTSEGPLCFCPEGSVLERDGKTCSGCSSPDNGGCSQLCVPLSPVSWECDCFPGYDLQLDEKSCAASGPQPFLLFANSQDIRHMHFDGTDYGTLLSQQMGMVYALDHDPVENKIYFAHTALKWIERANMDGSQRERLIEEGVDVPEGLAVDWIGRRFYWTDRGKSLIGRSDLNGKRSKIITKENISQPRGIAVHPMAKRLFWTDTGINPRIESSSLQGLGRLVIASSDLIWPSGITIDFLTDKLYWCDAKQSVIEMANLDGSKRRRLTQNDVGHPFAVAVFEDYVWFSDWAMPSVMRVNKRTGKDRVRLQGSMLKPSSLVVVHPLAKPGADPCLYQNGGCEHICKKRLGTAWCSCREGFMKASDGKTCLALDGHQLLAGGEVDLKNQVTPLDILSKTRVSEDNITESQHMLVAEIMVSDQDDCAPVGCSMYARCISEGEDATCQCLKGFAGDGKLCSDIDECEMGVPVCPPASSKCINTEGGYVCRCSEGYQGDGIHCLDIDECQLGEHSCGENASCTNTEGGYTCMCAGRLSEPGLICPDSTPPPHLREDDHHYSVRNSDSECPLSHDGYCLHDGVCMYIEALDKYACNCVVGYIGERCQYRDLKWWELRHAGHGQQQKVIVVAVCVVVLVMLLLLSLWGAHYYRTQKLLSKNPKNPYEESSRDVRSRRPADTEDGMSSCPQPWFVVIKEHQDLKNGGQPVAGEDGQAADGSMQPTSWRQEPQLCGMGTEQGCWIPVSSDKGSCPQVMERSFHMPSYGTQTLEGGVEKPHSLLSANPLWQQRALDPPHQMELTQ
modifications: Pro-epidermal growth factor
cytosolic fraction of CIC: time-dependent increase in the cytosolic fraction of CIC | nuclear fraction of CIC: concomitant drop of the nuclear fraction
